From ChEMBL document CHEMBL1126137, “Structure-function studies in a series of carboxyl-terminal octapeptide analogues of anaphylatoxin C5a” (J Med Chem, 1992) come the findings set out here.

pKi: −log10 of the molar value. Where a SMILES comes first, the peptide text is derived from it. [ ]: non-standard residue; d: D form. Cha = N[C@@H](CC1CCCCC1)C(=O)O; Nle = CCCC[C@H](N)C(=O)O

The nature of assay [1]: Compound was evaluated for its ability to stimulate polymorphonuclear leukocyte (PMNL) chemokinetic migration. In kind it is functional, Homo sapiens. The essentials:
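Human blood PMNL from density-gradient centrifugation, with hypotonic red-cell lysis and three washes. Cells at 2×10^8/mL in 0.3% agarose, set as 1-μL droplets, chilled 10 min on ice, then overlaid with buffer ± stimulus. Buffer: Earle's salts, 20 mM HEPES pH 7.0, 0.25% gelatin. Run 2 h at 37 °C. Migration from droplet edge, minus buffer control, as % of peak rC5a response. Dose-response dosing.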

Assay [2] has as its target T1, C5a anaphylatoxin chemotactic receptor 1 (Homo sapiens, UniProt P21730).
T1 sequence (P21730 whole entry): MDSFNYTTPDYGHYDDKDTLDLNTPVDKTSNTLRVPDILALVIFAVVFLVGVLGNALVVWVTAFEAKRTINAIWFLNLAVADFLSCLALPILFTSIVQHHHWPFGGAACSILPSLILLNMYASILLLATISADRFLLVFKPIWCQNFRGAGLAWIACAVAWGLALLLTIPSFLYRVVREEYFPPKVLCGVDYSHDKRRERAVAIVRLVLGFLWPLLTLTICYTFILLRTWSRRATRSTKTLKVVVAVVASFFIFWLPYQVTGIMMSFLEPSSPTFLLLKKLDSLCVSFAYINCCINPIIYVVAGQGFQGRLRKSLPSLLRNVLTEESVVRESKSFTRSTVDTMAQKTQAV
Put plainly: Ability to inhibit the binding of […] to polymorphonuclear leukocyte (PMNL) membrane receptor. The essentials:
(§1)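 Competition for radioiodinated C5a binding to human PMNL membranes, isolated by nitrogen cavitation and Percoll gradient. Tracer made by glucose oxidase-lactoperoxidase iodination and affinity-purified. Buffered balanced salts (pH 7.0), 0.25% gelatin, protease inhibitors, 50–250 pM 125I-C5a, 5–20 μg/mL membranes. 60 min, ambient temperature, filtration. IC50 from linear regression; Ki by Cheng–Prusoff. Single-point lines give percent inhibition at 1 mM peptide.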

For assay [3], the target named is T2, C5a anaphylatoxin chemotactic receptor 1 (Homo sapiens) (UniProt P21730).
T2 sequence (whole entry): T1 sequence (P21730 whole entry)
Briefly: Compound was evaluated for its ability to inhibit the binding of […] to polymorphonuclear leukocyte (PMNL) membrane receptor at 1 mM concentration. The essentials:
as §1

With `CC(=O)N[C@@H](Cc1c[nH]cn1)C(=O)N[C@@H](CCCCN)C(=O)N[C@@H](CC(=O)O)C(=O)N[C@@H](CC1CCCCC1)C(=O)N[C@@H](CC1CCCCC1)C(=O)N[C@H](C(=O)N[C@H](C)C(=O)N[C@@H](CCCN=C(N)N)C(=O)O)C(C)C`, the Efficacy in assay [1] is 60%. The pKi (usually the Ki on a negative log10 scale, so that one unit is a factor of ten) in assay [2] was 5.80.
For `CCC[C@H](NC(=O)[C@H](CC1CCCCC1)NC(=O)[C@H](CC1CCCCC1)NC(=O)[C@H](CC(=O)O)NC(=O)[C@H](CCCCN)NC(=O)[C@H](Cc1c[nH]cn1)NC(C)=O)C(=O)N[C@H](C)C(=O)N[C@@H](CCCN=C(N)N)C(=O)O`, in that order: 55% and 5.28.
For `CC(=O)N[C@@H](Cc1c[nH]cn1)C(=O)NC(CCCCN)C(=O)N[C@@H](CC(=O)O)C(=O)NC(CC1CCCCC1)C(=O)N[C@H](CC1CCCCC1)C(=O)N[C@@H](CC(C)C)C(=O)N[C@H](C)C(=O)N[C@@H](CCCN=C(N)N)C(=O)O` (single isomer, unassigned), in that order: 71% and 3.22.
Take `CC(=O)N[C@@H](Cc1c[nH]cn1)C(=O)N[C@@H](CCCCN)C(=O)N[C@@H](CC(=O)O)C(=O)N[C@@H](Cc1ccc(O)cc1)C(=O)N[C@@H](Cc1ccc(O)cc1)C(=O)N[C@@H](Cc1ccc(O)cc1)C(=O)N[C@H](C)C(=O)N[C@@H](CCCN=C(N)N)C(=O)O`: the inhibition (usually the share of the control response that was lost under treatment) in assay [3] was less than 20%.
Ac-HKDMQLGR-OH: the Efficacy in assay [1] is 107%.
The compound `CCCC[C@H](NC(=O)[C@H](CCCC)NC(=O)[C@H](CCCC)NC(=O)[C@H](CC(=O)O)NC(=O)[C@H](CCCCN)NC(=O)[C@H](Cc1c[nH]cn1)NC(C)=O)C(=O)NCC(=O)N[C@@H](CCCN=C(N)N)C(=O)O` (Ac-HKD[Nle][Nle][Nle]GR-OH) had a pKi in assay [2] of 3.68.
Consider `CC(=O)N[C@@H](Cc1c[nH]cn1)C(=O)N[C@@H](CCCCN)C(=O)N[C@@H](CC(=O)O)C(=O)N[C@@H](CC1CCCCC1)C(=O)N[C@@H](CC1CCCCC1)C(=O)N[C@@H](CC1CCCCC1)C(=O)N[C@H](C)C(=O)N[C@@H](CCCN=C(N)N)C(=O)O`, for which the Efficacy in assay [1] is 67%. Also, the pKi in assay [2] is 5.00.
Turning to `CC(=O)N[C@@H](Cc1c[nH]cn1)C(=O)N[C@@H](CCCCN)C(=O)N[C@@H](CC(=O)O)C(=O)N[C@@H](CC1CCCCC1)C(=O)N[C@@H](CC1CCCCC1)C(=O)N[C@@H](CC(C)C)C(=O)N[C@H](C)C(=O)N[C@@H](CCCN=C(N)N)C(=O)O`, the Efficacy in assay [1] turned out to be 57%. The pKi in assay [2] is 5.54.
In turn, `CSCC[C@H](NC(=O)[C@H](CC(=O)O)NC(=O)[C@H](CCCCN)NC(=O)[C@H](Cc1c[nH]cn1)NC(C)=O)C(=O)N[C@@H](CCC(N)=O)C(=O)N[C@@H](CC1CCCCC1)C(=O)NCC(=O)N[C@@H](CCCN=C(N)N)C(=O)O` (Ac-HKDMQ[Cha]GR-OH) came in with an inhibition in assay [3] of 30%.
`CC(=O)N[C@@H](Cc1c[nH]cn1)C(=O)N[C@@H](CCCCN)C(=O)N[C@@H](CC(=O)O)C(=O)N[C@@H](CC1CCCCC1)C(=O)N[C@H](CC1CCCCC1)C(=O)N[C@@H](CC(C)C)C(=O)N[C@H](C)C(=O)N[C@@H](CCCN=C(N)N)C(=O)O` had an inhibition in assay [3] of 26%.
Regarding `CC[C@H](C)[C@H](NC(=O)[C@H](CC1CCCCC1)NC(=O)[C@H](CC1CCCCC1)NC(=O)[C@H](CC(=O)O)NC(=O)[C@H](CCCCN)NC(=O)[C@H](Cc1c[nH]cn1)NC(C)=O)C(=O)N[C@H](C)C(=O)N[C@@H](CCCN=C(N)N)C(=O)O`, the Efficacy in assay [1] is 56%. Moreover, in assay [2], the pKi is 5.70.
Regarding `CC(=O)N[C@@H](Cc1c[nH]cn1)C(=O)N[C@@H](CCCCN)C(=O)N[C@@H](CC(=O)O)C(=O)N[C@@H](CC1CCCCC1)C(=O)N[C@@H](CC1CCCCC1)C(=O)N[C@@H](CC1CCCCC1)C(=O)NCC(=O)N[C@@H](CCCN=C(N)N)C(=O)O` (Ac-HKD[Cha][Cha][Cha]GR-OH), in assay [1], the Efficacy is reported as 75%. In assay [2], the pKi was 4.60.
Taken in the same sequence, the figures for `CC(=O)N[C@@H](Cc1c[nH]cn1)C(=O)N[C@@H](CCCCN)C(=O)N[C@@H](CC(=O)O)C(=O)N[C@@H](Cc1ccccc1)C(=O)N[C@@H](Cc1ccccc1)C(=O)N[C@@H](Cc1ccccc1)C(=O)N[C@H](C)C(=O)N[C@@H](CCCN=C(N)N)C(=O)O` were 109% and 3.12.
